The source of these data is publication PMC7468319 (Acta Pharmacologica Sinica, 2019).

Assay [1] deals with BTK. The assay is described as follows: Western blot, phosphorylation of BTK at Tyr223 in TMD8 cells. Format: cell-based, human. The following applies: Tyr223, 4 h. For orientation: A western blot detects proteins with antibodies after separation by electrophoresis.
Assay [2] has as its target BTK (Homo sapiens, UniProt Q06187). The assay is classed as biochemical.
For the next assay, the system named is TMD8 cells. The assay is described as follows: Annexin V-FITC apoptosis analysis by flow cytometry. The assay is classed as cell-based, human. The following applies: TMD8, 72 h, untreated control 12.77%. For orientation: Flow cytometry measures light scatter and fluorescence of single cells or particles in a stream.
Assay [3] relates to Rb, phosphorylated Rb, and cyclin D1. The assay is described as follows: Western blot of G1 phase related proteins. The assay is classed as cell-based, human. The following applies: TMD8, 48 h.
Another assay concerns PARP and caspase 3. The assay is described as follows: Western blot of cleaved PARP and cleaved caspase 3. The assay is classed as cell-based, human. The following applies: TMD8, Western blot.
For assay [4], the target named is T1, EGFR (Homo sapiens, UniProt P00533). The assay is described as follows: Kinase selectivity ELISA at 1000 nM, EGFR. Format: biochemical. A digest of the protocol: (§1)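 ELISA-based kinase activity assay using commercially sourced recombinant kinases, with absorbance read at 490 nm. Each test compound was profiled at 1000 nM against a panel of 35 kinases, and percent inhibition was determined for each kinase.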
T1 sequence (P00533 25-1210): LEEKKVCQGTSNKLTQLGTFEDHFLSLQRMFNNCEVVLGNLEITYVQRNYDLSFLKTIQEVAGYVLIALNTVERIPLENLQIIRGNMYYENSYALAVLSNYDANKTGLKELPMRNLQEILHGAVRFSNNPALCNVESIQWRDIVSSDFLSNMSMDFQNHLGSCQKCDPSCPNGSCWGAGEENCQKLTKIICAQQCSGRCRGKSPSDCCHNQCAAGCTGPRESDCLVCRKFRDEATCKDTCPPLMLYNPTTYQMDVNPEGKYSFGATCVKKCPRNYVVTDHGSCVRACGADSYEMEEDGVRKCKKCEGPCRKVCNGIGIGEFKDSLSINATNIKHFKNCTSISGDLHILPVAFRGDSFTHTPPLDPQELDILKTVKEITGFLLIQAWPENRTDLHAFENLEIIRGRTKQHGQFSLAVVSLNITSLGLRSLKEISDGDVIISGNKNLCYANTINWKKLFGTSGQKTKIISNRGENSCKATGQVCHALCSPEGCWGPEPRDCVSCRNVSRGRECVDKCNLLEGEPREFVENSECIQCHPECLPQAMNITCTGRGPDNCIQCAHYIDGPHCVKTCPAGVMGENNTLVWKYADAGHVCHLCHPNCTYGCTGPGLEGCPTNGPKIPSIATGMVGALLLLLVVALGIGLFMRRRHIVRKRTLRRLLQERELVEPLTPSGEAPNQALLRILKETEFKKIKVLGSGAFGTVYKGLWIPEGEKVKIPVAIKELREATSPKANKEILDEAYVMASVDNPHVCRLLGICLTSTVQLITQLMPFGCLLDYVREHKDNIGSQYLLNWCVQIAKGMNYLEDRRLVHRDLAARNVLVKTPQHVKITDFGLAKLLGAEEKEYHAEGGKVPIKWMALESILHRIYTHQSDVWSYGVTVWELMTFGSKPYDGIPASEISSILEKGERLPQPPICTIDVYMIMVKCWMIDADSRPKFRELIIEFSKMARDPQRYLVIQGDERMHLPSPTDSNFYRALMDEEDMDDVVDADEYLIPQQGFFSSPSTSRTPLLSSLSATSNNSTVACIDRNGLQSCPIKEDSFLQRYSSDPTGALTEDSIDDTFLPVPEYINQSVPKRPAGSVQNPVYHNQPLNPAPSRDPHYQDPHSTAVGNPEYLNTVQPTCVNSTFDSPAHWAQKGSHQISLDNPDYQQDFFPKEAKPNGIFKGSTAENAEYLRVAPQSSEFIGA

Another assay concerns the target ErbB2 (Homo sapiens, UniProt P04626). The assay is described as follows: Kinase selectivity ELISA at 1000 nM, ErbB2. The assay is classed as biochemical. Summed up:
as §1
In general terms: ELISA stands for enzyme-linked immunosorbent assay.

The target of the next assay is ErbB4 (Homo sapiens, UniProt Q15303). In words: Kinase selectivity ELISA at 1000 nM, ErbB4. Format: biochemical. Summed up: as §1
In a further assay the target is T2, ITK (Homo sapiens, UniProt Q08881).
T2 sequence (Q08881 1-620): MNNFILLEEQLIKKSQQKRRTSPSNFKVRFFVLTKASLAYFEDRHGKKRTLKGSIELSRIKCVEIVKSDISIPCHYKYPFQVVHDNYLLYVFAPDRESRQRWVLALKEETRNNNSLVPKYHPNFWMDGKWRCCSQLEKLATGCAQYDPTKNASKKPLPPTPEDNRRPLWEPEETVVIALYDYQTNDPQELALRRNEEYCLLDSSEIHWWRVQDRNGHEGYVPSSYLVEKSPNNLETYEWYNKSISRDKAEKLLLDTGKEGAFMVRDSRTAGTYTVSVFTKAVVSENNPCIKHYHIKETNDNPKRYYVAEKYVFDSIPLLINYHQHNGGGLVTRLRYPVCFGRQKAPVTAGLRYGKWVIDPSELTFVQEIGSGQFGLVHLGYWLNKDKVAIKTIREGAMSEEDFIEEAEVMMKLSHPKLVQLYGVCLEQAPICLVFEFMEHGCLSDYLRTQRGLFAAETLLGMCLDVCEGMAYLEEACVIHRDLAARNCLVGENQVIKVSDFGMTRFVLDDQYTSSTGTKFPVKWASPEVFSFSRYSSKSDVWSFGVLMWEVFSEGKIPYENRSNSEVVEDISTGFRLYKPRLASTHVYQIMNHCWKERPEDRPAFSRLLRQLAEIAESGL
The assay is described as follows: Kinase selectivity ELISA at 1000 nM, ITK. Format: biochemical. Summed up:
as §1

The test system of a further assay is panel of 35 kinases. The assay is described as follows: Kinase selectivity profile, panel of 35 kinases. The following applies: 1000 nM. The assay is classed as biochemical. Summed up:
as §1

Assay [5] concerns the target T1, EGFR. The following applies: read-out: IC50 against EGFR; in vitro enzymatic activity; cited from earlier work.

Sequence of BTK (Homo sapiens, UniProt Q06187) (Q06187 whole entry): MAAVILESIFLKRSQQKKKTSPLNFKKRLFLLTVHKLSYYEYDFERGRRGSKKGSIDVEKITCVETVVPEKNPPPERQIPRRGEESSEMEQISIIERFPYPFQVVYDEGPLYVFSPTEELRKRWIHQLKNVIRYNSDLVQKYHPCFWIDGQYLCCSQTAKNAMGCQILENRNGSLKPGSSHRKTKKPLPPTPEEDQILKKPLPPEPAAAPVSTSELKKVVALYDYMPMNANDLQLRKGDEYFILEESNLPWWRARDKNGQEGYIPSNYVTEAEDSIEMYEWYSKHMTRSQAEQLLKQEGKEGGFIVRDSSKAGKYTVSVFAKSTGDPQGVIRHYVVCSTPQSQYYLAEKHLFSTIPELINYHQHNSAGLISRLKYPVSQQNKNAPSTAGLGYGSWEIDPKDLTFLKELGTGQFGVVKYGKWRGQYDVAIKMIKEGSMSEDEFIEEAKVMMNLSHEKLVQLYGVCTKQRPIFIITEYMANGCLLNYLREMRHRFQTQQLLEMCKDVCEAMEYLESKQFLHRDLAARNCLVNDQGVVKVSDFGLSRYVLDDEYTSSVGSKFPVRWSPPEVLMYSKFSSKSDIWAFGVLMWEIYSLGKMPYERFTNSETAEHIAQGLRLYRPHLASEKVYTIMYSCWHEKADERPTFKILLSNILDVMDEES
Sequence of ErbB2 (P04626 23-1255): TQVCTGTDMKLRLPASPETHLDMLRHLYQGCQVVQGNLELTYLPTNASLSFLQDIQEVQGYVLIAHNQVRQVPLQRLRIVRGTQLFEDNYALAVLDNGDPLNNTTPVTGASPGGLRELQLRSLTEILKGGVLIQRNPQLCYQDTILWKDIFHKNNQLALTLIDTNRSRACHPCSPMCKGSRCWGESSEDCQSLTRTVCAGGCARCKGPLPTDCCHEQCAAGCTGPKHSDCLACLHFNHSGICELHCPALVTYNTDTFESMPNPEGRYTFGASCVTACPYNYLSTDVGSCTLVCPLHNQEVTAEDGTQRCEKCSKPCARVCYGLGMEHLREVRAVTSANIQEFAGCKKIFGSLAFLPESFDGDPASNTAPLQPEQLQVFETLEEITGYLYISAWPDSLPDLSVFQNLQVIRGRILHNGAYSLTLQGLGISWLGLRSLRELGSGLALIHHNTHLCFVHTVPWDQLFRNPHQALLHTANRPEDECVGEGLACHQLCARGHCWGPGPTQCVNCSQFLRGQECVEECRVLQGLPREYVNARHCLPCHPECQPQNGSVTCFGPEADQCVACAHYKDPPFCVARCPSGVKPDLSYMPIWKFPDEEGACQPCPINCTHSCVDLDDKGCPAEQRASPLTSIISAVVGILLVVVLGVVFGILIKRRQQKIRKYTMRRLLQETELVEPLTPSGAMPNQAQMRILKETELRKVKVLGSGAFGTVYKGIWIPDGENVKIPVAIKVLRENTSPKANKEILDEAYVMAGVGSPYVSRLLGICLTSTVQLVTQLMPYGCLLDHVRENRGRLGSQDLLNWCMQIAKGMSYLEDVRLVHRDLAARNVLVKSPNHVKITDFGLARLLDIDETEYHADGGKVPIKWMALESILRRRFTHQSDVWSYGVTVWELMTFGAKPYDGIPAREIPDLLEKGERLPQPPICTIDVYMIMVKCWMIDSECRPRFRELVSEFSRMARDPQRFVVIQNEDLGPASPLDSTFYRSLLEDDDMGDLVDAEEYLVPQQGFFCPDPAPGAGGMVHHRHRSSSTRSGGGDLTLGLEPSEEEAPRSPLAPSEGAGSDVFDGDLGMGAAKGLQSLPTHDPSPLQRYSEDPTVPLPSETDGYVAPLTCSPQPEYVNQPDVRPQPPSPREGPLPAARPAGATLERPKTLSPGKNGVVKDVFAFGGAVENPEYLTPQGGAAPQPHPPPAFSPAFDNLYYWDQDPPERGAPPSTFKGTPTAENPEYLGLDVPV

`CC#CC(=O)N1CCC[C@H]1c1nc(-c2ccc(C(=O)Nc3ccccn3)cc2)c2c(N)nccn12` [ACP-196, acalabrutinib]: the “phosphorylation of BTK in TMD8 cells” value in the assay on BTK [1] is recorded as “effectively suppressed”.

By IC50 is commonly meant the point on the concentration scale where inhibition reaches its midpoint. Regarding `C=CC(=O)Nc1cccc(N2C(=O)OC(C)c3cnc(Nc4ccc(N5CCN(C)CC5)cc4OC)nc32)c1` (centres unmarked) [Compound 2, N-(3-(7-((2-methoxy-4-(4-methylpiperazin-1-yl)phenyl)amino)-4-methyl-2-oxo-2H-pyrimido[4,5-d][1,3]oxazin-1(4H)-yl)phenyl)acrylamide], at BTK [2] (IC50 EGFR vs IC50 BTK), the “selectivity for BTK than for EGFR” value was “greater than 6 fold”. Also, the half-inhibitory concentration (IC50) was 7 nM at BTK [2] (read-out: IC50 against BTK, ELISA-based kinase assay) and 47.4 nM on EGFR [5]. Also, the “phosphorylation of BTK in TMD8 cells” value in the assay with BTK [1] is “effectively suppressed”. Moreover, the apoptosis rate was determined as 44.46% in the assay on TMD8 cells (10 nM), 57.95% in the assay on TMD8 cells (100 nM) and 69.46% in the assay on TMD8 cells (1000 nM). In assay [3], the “levels of Rb, phosphorylated Rb, and cyclin D1 proteins” value is reported as “reduction”. Moreover, the “cleavage of PARP and caspase 3 proteins” value in the assay with PARP and caspase 3 is given as “increased in a dose-dependent manner”. The “inhibition of EGFR” value at EGFR [4] was “greater than 50%”. The “inhibition of ErbB2” value against ErbB2 is “greater than 50%”. At ErbB4, the “inhibition of ErbB4” value is given as “greater than 50%”. The “inhibition of ITK” value on ITK is recorded as “greater than 50%”. The “inhibition of the other kinases tested” value in the assay on panel of 35 kinases was “did not appreciably inhibit”. The “number of kinases with greater than 50% inhibition” value with panel of 35 kinases was “seven”.

For `C=CC(=O)N1CCC[C@@H](n2nc(-c3ccc(Oc4ccccc4)cc3)c3c(N)ncnc32)C1` [ibrutinib], the “phosphorylation of BTK in TMD8 cells” value with BTK [1] is recorded as “effectively suppressed”.
